In test [1] the target is Serotonin 2 (5-HT2) receptor (Rattus norvegicus, UniProt P30994+P08909+P14842). Put plainly: Displacement of [3H]spiroperidol from 5-hydroxytryptamine 2 receptor in rat brain. The format is tissue-based. Put shortly: (§1)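 Rat brain radioligand displacement binding. IC50 values (μM) were derived by nonlinear regression from four or five concentrations of compound.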
(In general: Loss of bound radioactivity is the signal in a displacement assay; it reports binding, not function.)

Test [2] deals with T1, Adenosine receptor A1 (Rattus norvegicus, UniProt P25099).
T1 sequence (P25099 whole entry): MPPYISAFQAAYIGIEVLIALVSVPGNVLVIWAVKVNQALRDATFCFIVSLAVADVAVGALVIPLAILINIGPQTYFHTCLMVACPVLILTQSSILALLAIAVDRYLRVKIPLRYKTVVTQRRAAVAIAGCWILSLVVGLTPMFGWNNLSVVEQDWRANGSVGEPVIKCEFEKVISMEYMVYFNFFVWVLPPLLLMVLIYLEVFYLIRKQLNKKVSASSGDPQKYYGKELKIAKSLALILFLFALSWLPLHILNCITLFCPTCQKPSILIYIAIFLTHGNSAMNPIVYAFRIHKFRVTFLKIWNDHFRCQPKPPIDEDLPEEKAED
As to the kind of experiment: Displacement of [3H]CHA (N6-Cyclohexyl adenosine) from adenosine A1 receptor in rat brain. The format is tissue-based. In short, it runs like this:
as §1

Test [3] concerns the target T2, Adrenergic receptor alpha-1 (Rattus norvegicus, UniProt P15823+P23944+P43140).
T2 sequence (P15823 whole entry): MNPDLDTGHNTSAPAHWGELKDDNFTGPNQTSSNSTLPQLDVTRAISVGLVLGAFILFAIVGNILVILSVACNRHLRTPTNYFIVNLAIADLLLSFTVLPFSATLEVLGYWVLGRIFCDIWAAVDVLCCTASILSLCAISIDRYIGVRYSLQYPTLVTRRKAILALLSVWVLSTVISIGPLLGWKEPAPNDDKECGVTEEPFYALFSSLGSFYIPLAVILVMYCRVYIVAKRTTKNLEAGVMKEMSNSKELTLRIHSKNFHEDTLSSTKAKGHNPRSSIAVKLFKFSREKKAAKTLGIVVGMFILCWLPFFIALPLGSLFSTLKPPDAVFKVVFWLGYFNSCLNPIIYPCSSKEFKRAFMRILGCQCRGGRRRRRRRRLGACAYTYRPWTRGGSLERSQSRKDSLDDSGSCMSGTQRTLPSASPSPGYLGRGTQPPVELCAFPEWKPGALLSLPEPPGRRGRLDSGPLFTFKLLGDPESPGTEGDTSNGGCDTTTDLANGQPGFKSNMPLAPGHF
T2 sequence (P23944 whole entry): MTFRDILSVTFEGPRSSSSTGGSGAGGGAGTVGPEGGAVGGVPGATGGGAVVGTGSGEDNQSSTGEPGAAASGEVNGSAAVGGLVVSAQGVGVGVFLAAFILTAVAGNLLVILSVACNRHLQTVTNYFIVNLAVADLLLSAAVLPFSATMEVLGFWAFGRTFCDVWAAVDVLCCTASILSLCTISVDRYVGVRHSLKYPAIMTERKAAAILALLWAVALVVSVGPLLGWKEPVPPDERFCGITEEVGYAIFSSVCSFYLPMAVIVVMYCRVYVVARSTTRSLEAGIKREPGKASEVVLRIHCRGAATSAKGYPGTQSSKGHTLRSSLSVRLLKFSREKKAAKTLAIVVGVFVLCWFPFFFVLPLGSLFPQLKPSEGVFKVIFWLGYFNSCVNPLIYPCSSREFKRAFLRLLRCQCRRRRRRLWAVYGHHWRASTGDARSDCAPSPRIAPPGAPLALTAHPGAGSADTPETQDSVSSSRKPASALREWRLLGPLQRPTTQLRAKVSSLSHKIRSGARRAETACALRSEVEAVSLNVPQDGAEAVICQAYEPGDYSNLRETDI
T2 sequence (P43140 whole entry): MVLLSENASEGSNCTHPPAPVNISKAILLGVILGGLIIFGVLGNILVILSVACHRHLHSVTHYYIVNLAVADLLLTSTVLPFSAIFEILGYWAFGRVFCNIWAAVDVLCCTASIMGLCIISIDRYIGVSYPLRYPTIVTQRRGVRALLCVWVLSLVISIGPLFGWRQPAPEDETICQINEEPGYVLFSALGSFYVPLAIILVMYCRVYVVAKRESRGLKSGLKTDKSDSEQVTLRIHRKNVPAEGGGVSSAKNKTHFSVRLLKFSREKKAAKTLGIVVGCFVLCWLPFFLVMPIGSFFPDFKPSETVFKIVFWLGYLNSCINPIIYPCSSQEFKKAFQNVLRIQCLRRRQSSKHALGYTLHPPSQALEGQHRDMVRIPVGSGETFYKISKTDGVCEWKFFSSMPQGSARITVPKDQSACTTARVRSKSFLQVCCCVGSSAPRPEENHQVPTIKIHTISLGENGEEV
Put plainly: Displacement of [3H]WB-4101 from alpha-1 adrenergic receptor in rat brain. The format is tissue-based. Put shortly: as §1

Test [4] in a line: Displacement of [3H]flunitrazepam from GABA-A benzodiazepine receptor of rat brain. In short, it runs like this:
as §1

Test [5] has as its target Beta-2 adrenergic receptor (Rattus norvegicus, UniProt P10608). Put plainly: Displacement of [3H]DHA (Dihydroalprenolol) from beta-2 adrenergic receptor in rat brain. The format is tissue-based. Put shortly: as §1
For test [6], the target named is D(1A) dopamine receptor (Rattus norvegicus, UniProt P18901). Put plainly: Displacement of [3H]cis-flupenthixol from Dopamine receptor D1 in rat brain. The format is tissue-based.
D(1A) dopamine receptor, sequence (P18901 whole entry): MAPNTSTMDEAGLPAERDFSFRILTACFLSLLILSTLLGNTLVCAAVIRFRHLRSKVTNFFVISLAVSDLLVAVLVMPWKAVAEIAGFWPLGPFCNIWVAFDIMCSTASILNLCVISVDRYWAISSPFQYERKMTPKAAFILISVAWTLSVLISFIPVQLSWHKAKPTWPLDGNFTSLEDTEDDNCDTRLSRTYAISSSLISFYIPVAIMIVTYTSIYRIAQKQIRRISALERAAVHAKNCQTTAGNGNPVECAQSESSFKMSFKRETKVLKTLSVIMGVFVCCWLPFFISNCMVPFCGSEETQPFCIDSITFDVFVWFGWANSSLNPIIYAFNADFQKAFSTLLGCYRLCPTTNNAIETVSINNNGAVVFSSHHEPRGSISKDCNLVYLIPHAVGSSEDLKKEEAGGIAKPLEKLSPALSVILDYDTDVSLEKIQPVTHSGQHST
For test [7], the target named is D(2) dopamine receptor (Rattus norvegicus, UniProt P61169). As to the kind of experiment: Displacement of [3H]haloperidol from Dopamine receptor D2 in rat brain. The format is tissue-based.
D(2) dopamine receptor, sequence (P61169 whole entry): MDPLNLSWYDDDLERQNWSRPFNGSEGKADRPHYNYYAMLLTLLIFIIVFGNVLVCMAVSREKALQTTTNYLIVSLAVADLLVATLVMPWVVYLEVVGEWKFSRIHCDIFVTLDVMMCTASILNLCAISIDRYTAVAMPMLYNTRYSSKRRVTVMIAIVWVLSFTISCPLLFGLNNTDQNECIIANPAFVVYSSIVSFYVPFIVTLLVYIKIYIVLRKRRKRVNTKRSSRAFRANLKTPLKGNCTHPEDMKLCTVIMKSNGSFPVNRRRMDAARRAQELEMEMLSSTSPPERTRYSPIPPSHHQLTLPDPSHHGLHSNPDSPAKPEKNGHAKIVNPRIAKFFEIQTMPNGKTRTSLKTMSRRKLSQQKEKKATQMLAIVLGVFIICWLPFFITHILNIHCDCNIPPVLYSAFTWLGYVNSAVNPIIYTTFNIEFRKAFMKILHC
Test [8] relates to Monkey. As to the kind of experiment: Inhibition of Sidman avoidance in squirrel monkeys after the compound administered through perorally. The conditions noted are these: in Saimiri, po. The format is functional. Put shortly:
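Oral dosing in squirrel monkeys trained on continuous (Sidman) avoidance responding. ED50 reported ± SEM.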

Test [9] relates to Mus musculus. Put plainly: Inhibition of induction of ataxia in mouse after intraperitoneal administration. The conditions noted are these: ip. The format is functional.
In test [10] the test system is Rattus norvegicus. Put plainly: Inhibition of Sidman avoidance in rats after peroral administration. The conditions noted are these: po. The format is functional. Put shortly: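 Continuous (Sidman) avoidance responding in rats with oral dosing. At least three doses per drug, four animals per dose. ED50 reported ± SEM.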
The target in test [11] is Serotonin 1 (5-HT1) receptor (Rattus norvegicus, UniProt P28564+P30940+P19327+P28565). Put plainly: Displacement of [3H]5-HT from serotonin-1 neurotransmitter receptor in rat brain. The format is tissue-based. Put shortly:
as §1

The target of test [12] is Muscarinic acetylcholine receptor. As to the kind of experiment: Displacement of [3H]quinuclidinyl benzilate(QNB) from Muscarinic acetylcholine receptor in rat brain. The format is tissue-based. In short, it runs like this: as §1
The subject of test [13] is Mus musculus. As to the kind of experiment: Inhibition of locomotor activity in mouse after intraperitoneal administration. The format is functional. The conditions noted are these: Mus musculus, ip; read-out: ED50.

By IC50 is commonly meant the point on the concentration scale where inhibition reaches its midpoint. What is called ED50 is the dose at which the effect has come halfway, by size or by number of responders.

Beta-2 adrenergic receptor, sequence (P10608 whole entry): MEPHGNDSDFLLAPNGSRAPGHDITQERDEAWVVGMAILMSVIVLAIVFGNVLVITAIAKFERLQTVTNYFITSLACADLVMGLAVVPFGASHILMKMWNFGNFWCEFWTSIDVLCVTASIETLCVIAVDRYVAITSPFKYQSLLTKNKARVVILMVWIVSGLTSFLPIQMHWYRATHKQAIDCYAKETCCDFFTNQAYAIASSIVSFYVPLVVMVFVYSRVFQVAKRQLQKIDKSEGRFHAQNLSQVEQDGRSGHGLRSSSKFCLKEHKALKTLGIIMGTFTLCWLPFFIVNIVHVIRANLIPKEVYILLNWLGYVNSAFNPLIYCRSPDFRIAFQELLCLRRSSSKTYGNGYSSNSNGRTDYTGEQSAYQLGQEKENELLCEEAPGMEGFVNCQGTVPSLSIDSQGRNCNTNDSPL

As to `CCC1CN2C(C)=Nc3c(C)nn(C)c3C2=N1` (stereo not drawn), the IC50 is more than 10 µM in [1]; more than 10 µM in [2]; more than 10 µM in test [3]; more than 1 µM in test [4]; more than 10 µM in test [5]; more than 10 µM in test [6]. The IC50 in test [7], in test [11] and in test [12] was more than 10 µM each time. In addition, the ED50 in test [8] is 7.25 mg/kg; in [9], more than 100 mg/kg; in [10], 19.2 mg/kg; in test [13] it was 23.7 mg/kg.

The values above are taken from ChEMBL document CHEMBL1124042, “Synthesis and potential antipsychotic activity of 1H-imidazo[1,2-c]pyrazolo[3,4-e]pyrimidines” (J Med Chem, 1988).
